Assay results from ChEMBL document CHEMBL1765022, “Synthesis and biological evaluation of tetracyclic thienopyridones as antibacterial and antitumor agents” (Bioorg Med Chem, 2011).
pIC50: −log10 of the molar value. Values after ≈ are worked out from the molar mass of the structure shown.

Legend:
Bacillus cereus = assay: Antimicrobial activity against Bacillus cereus ATCC 11778 by broth dilution method; assay type: functional
Summary of the method: (§1)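 Twofold serial broth dilution in Mueller Hinton Broth. […] Growth (drug-free), DMSO solvent and organism-free sterility tubes were included. Three replicates per organism, at least three independent experiments.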

Escherichia coli [1] = assay: Antimicrobial activity against Escherichia coli ATCC 8739 by broth dilution method; assay type: functional; summary of the method: as §1
Bacillus subtilis = assay: Antimicrobial activity against Bacillus subtilis ATCC 6633 by broth dilution method; assay type: functional; summary of the method: as §1
Priestia megaterium = assay: Antimicrobial activity against Bacillus megaterium ATCC 19213 by broth dilution method; assay type: functional; summary of the method: as §1
Staphylococcus aureus [2] = assay: Antimicrobial activity against Staphylococcus aureus ATCC 6538 by broth dilution method; assay type: functional; summary of the method: as §1
Acinetobacter baumannii [3] = assay: Antimicrobial activity against Acinetobacter baumannii ATCC 19606 by broth dilution method; assay type: functional; summary of the method: as §1
Candida tropicalis = assay: Antimicrobial activity against Candida tropicalis ATCC 1369 by broth dilution method; assay type: functional
Summary of the method: (§2)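 Fungi were tested by twofold serial broth dilution in Sabouraud Dextrose Broth. Inoculum was 1x10³ CFU/mL, with 48 h at 30 °C before MIC determination. Growth, DMSO solvent and sterility controls were included. Three replicates per organism, at least three independent experiments.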

Pseudomonas aeruginosa = assay: Antimicrobial activity against Pseudomonas aeruginosa ATCC 9027 by broth dilution method; assay type: functional; summary of the method: as §1
Acinetobacter baumannii [4] = assay: Antimicrobial activity against quinilone-pencillin-resistant Acinetobacter baumannii clinical isolate by broth dilution method; assay type: functional
Saccharomyces cerevisiae = assay: Antimicrobial activity against Saccharomyces cerevisiae ATCC 9763 by broth dilution method; assay type: functional; summary of the method: as §2
[5] = tested on: Staphylococcus epidermidis; assay: Antimicrobial activity against Staphylococcus epidermidis ATCC 12228 by broth dilution method; assay type: functional; summary of the method: as §1
Aspergillus niger = assay: Antimicrobial activity against Aspergillus niger ATCC 6275 by broth dilution method; assay type: functional; summary of the method: as §2
Staphylococcus aureus [6] = assay: Antimicrobial activity against quinilone-pencillin-resistant Staphylococcus aureus isolate SAR 4790 by broth dilution method; assay type: functional
Summary of the method: (§3)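 Twofold serial broth dilution in Mueller Hinton Broth. […] Drug-free tubes, DMSO-only tubes and organism-free tubes served as growth, solvent and sterility controls. Three replicates per organism, at least three independent experiments.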

[7] = Antimicrobial activity against Bacillus thuringiensis var.kurstaki BGSC 4D1 by broth dilution method; assay type: functional, Bacillus thuringiensis serovar kurstaki; summary of the method: as §1
Escherichia coli [8] = assay: Antimicrobial activity against quinilone-pencillin-resistant Escherichia coli clinical isolate by broth dilution method; assay type: functional
Haemophilus influenzae = assay: Antimicrobial activity against Haemophilus influenzae ATCC 19418 by broth dilution method; assay type: functional
Summary of the method: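 H. influenzae was grown in Haemophilus Test Medium using twofold serial broth dilution. […] Drug-free, DMSO-only and organism-free control tubes were included. Triplicates, with at least three independent experiments.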

[9] = tested on: Staphylococcus epidermidis; assay: Antimicrobial activity against quinilone-pencillin-resistant Staphylococcus epidermidis clinical isolate by broth dilution method; assay type: functional
Staphylococcus aureus [10] = assay: Antimicrobial activity against quinilone-pencillin-resistant Staphylococcus aureus isolate SAR 72 by broth dilution method; assay type: functional; summary of the method: as §3
A549 = assay: Antitumor activity against human A549 cells after 72 hrs by MTT assay; assay type: functional, cell-based; conditions: A549, 72 h
Summary of the method: (§4)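 Cells were kept at 37 °C in 5% CO₂, in medium with 2 mM glutamine and 10% FBS; HuDe fibroblasts were grown in DMEM. Compounds were freshly dissolved in DMSO (final ≤0.1% v/v; controls received equal solvent) and applied at 0.1–20 µM for 72 h. Viability was read by MTT. IC₅₀ was extrapolated from Hill-fitted dose–response curves, from at least three independent experiments.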

NHDF = assay: Antitumor activity against human NHDF cells after 72 hrs by MTT assay; assay type: functional, cell-based; summary of the method: as §4
MCF7 = assay: Antitumor activity against human MCF7 cells after 72 hrs by MTT assay; assay type: functional, cell-based; conditions: MCF7, 72 h; summary of the method: as §4
[11] = Inhibition of Escherichia coli DNA gyrase assessed as reduction of DNA supercoiling activity using pBR322 DNA substrate after 30 mins by electrophoresis
[12] = Inhibition of Escherichia coli topoisomerase 4 assessed as decatenation of kDNA after 30 mins by electrophoresis
Summary of the method: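 E. coli topoisomerase IV decatenation of kinetoplast DNA was run in 40 mM HEPES-KOH pH 7.6 with 100 mM potassium glutamate, at varying compound amounts. Products were separated by agarose electrophoresis and quantified by gel documentation. IC₅₀ (µg/mL) is the concentration halving decatenation relative to drug-free enzyme control.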

| SMILES | MIC (Bacillus cereus) [ng/mL] | MIC (Escherichia coli [1]) [ng/mL] | MIC (Bacillus subtilis) [ng/mL] | MIC (Priestia megaterium) [ng/mL] | MIC (Staphylococcus aureus [2]) [ng/mL] | MIC (Acinetobacter baumannii [3]) [ng/mL] | MIC (Candida tropicalis) [ng/mL] | MIC (Pseudomonas aeruginosa) [ng/mL] | MIC (Acinetobacter baumannii [4]) [ng/mL] | MIC (Saccharomyces cerevisiae) [ng/mL] | MIC [5] [ng/mL] | MIC (Aspergillus niger) [ng/mL] | MIC (Staphylococcus aureus [6]) [ng/mL] | MIC [7] [ng/mL] | MIC (Escherichia coli [8]) [ng/mL] | MIC (Haemophilus influenzae) [ng/mL] | MIC [9] [ng/mL] | MIC (Staphylococcus aureus [10]) [ng/mL] | pIC50 (A549) | pIC50 (NHDF) | other results |
| --- | --- | --- | --- | --- | --- | --- | --- | --- | --- | --- | --- | --- | --- | --- | --- | --- | --- | --- | --- | --- | --- |
| CO/N=C1\CN(c2nc3c(cc2F)c(=O)c(C(=O)O)cn3C2CC2)CC1CN (centres undefined) [GEMIFLOXACIN] | 70 (≈ 0.18 µM) | 15 (≈ 0.0385 µM) | 7 (≈ 0.018 µM) | 0.3 (≈ 0.00077 µM) | 15 (≈ 0.0385 µM) | 300 (≈ 0.77 µM) | > 100000 | 70 (≈ 0.18 µM) | 100000 (≈ 257 µM) | > 100000 | 15 (≈ 0.0385 µM) | > 100000 | 50000 (≈ 128 µM) | 15 (≈ 0.0385 µM) | 50000 (≈ 128 µM) | 15 (≈ 0.0385 µM) | 50000 (≈ 128 µM) | 6000 (≈ 15.4 µM) |  |  |  |
| O=C(O)c1cn(C2CC2)c2sc3c4ccc(F)cc4[nH]c3c2c1=O | 7 (≈ 0.0204 µM) | 50000 (≈ 146 µM) | 0.015 (≈ 4.38e-05 µM) | 0.015 (≈ 4.38e-05 µM) | 3 (≈ 0.00876 µM) | 150 (≈ 0.438 µM) | > 100000 | > 100000 | > 100000 | 12000 (≈ 35.1 µM) | 30 (≈ 0.0876 µM) | > 100000 | > 100000 | 3 (≈ 0.00876 µM) | > 100000 | 150 (≈ 0.438 µM) | 1500 (≈ 4.38 µM) | 700 (≈ 2.04 µM) | 5.57 | < 5.00 | pIC50 (MCF7): 5.72 |
| COc1c(N2C[C@@H]3CCCN[C@@H]3C2)c(F)cc2c(=O)c(C(=O)O)cn(C3CC3)c12 [MOXIFLOXACIN] | 300 (≈ 0.747 µM) | 30 (≈ 0.0747 µM) | 15 (≈ 0.0374 µM) | 3 (≈ 0.00747 µM) | 30 (≈ 0.0747 µM) | 150 (≈ 0.374 µM) | > 100000 | 700 (≈ 1.74 µM) |  | > 100000 | 70 (≈ 0.174 µM) | > 100000 | 50000 (≈ 125 µM) | 30 (≈ 0.0747 µM) |  | 30 (≈ 0.0747 µM) |  | 12000 (≈ 29.9 µM) |  |  | IC50 [11]: 850 ng/mL (≈ 2.12 µM); IC50 [12]: 5000 ng/mL (≈ 12.5 µM) |
| COc1c(C)cc2c([nH]c3c2sc2c3c(=O)c(C(=O)O)cn2C2CC2)c1C | 3000 (≈ 7.84 µM) | > 100000 | 3000 (≈ 7.84 µM) | 3000 (≈ 7.84 µM) | 6000 (≈ 15.7 µM) | > 100000 | > 100000 | > 100000 |  | > 100000 | 3000 (≈ 7.84 µM) | > 100000 | > 100000 | 1500 (≈ 3.92 µM) |  | 6000 (≈ 15.7 µM) | 3000 (≈ 7.84 µM) | 3000 (≈ 7.84 µM) | 5.33 | < 5.00 | pIC50 (MCF7): 5.60 |
| O=C(O)c1cn(C2CC2)c2sc3c4ccccc4[nH]c3c2c1=O | 7 (≈ 0.0216 µM) | 25000 (≈ 77.1 µM) | 0.015 (≈ 4.62e-05 µM) | 0.015 (≈ 4.62e-05 µM) | 3 (≈ 0.00925 µM) | 70 (≈ 0.216 µM) | > 100000 | > 100000 | > 100000 | > 100000 | 30 (≈ 0.0925 µM) | > 100000 | > 100000 | 7 (≈ 0.0216 µM) | > 100000 | 30 (≈ 0.0925 µM) | 3000 (≈ 9.25 µM) | 700 (≈ 2.16 µM) | 5.00 | < 5.00 | IC50 [11]: 1000 ng/mL (≈ 3.08 µM); IC50 [12]: > 24000 ng/mL; pIC50 (MCF7): 5.28 |
| O=C(O)c1cn(C2CC2)c2cc(N3CCNCC3)c(F)cc2c1=O [CIPROFLOXACIN] | 300 (≈ 0.905 µM) |  | 30 (≈ 0.0905 µM) | 7 (≈ 0.0211 µM) | 300 (≈ 0.905 µM) | 700 (≈ 2.11 µM) | > 100000 | 70 (≈ 0.211 µM) |  | > 100000 | 70 (≈ 0.211 µM) | > 100000 | > 100000 | 30 (≈ 0.0905 µM) |  | 150 (≈ 0.453 µM) |  | 100000 (≈ 302 µM) |  |  | IC50 [11]: 340 ng/mL (≈ 1.03 µM); IC50 [12]: 4600 ng/mL (≈ 13.9 µM) |
